How the values were obtained:
[1] = target: Botulinum neurotoxin type A (Clostridium botulinum) (UniProt P0DPI0); test: Inhibition of Clostridium botulinum BoNT/A holotoxin-mediated SNAP-25 cleavage in mouse HBG3 cell-derived motor neurons assessed as full length of SNAP-25 at 20 uM preincubated for 30 mins followed by intoxication measured after 4 hrs by Western blot method relative to control; set-up: scale not given: the % may be the effect or the level left
[2] = Distribution co-efficient, log D of the compound at pH 1 by reversed-phase thin-layer chromatographic method; type: physicochemical; settings: buffer
Summary of the method: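 Reversed-phase thin-layer chromatography at pH 1, mobile phase MeOH/HCl (70/30).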

[3] = target: Botulinum neurotoxin type A (Clostridium botulinum) (UniProt P0DPI0); test: Inhibition of Clostridium botulinum BoNT/A holotoxin-mediated SNAP-25 cleavage in mouse HBG3 cell-derived motor neurons assessed as full length of SNAP-25 at 10 uM preincubated for 30 mins followed by intoxication measured after 4 hrs by Western blot method relative to control; set-up: scale not given: the % may be the effect or the level left
[4] = target: Botulinum neurotoxin type A (Clostridium botulinum) (UniProt P0DPI0); test: (§1) Inhibition of Clostridium botulinum BoNT/A light chain using P39 as substrate preincubated for 10 mins followed by substrate addition measured after 10 mins by HPLC method
[5] = target: Botulinum neurotoxin type A (Clostridium botulinum, UniProt P0DPI0); test: as §1
[6] = target: Botulinum neurotoxin type A (Clostridium botulinum) (UniProt P0DPI0); test: Inhibition of Clostridium botulinum BoNT/A holotoxin-mediated SNAP-25 cleavage in mouse HBG3 cell-derived motor neurons preincubated for 30 mins followed by intoxication measured after 4 hrs by Western blot method
[7] = target: Botulinum neurotoxin type A (Clostridium botulinum) (UniProt P0DPI0); test: Inhibition of Clostridium botulinum BoNT/A light chain at 20 uM using P39 as substrate preincubated for 10 mins followed by substrate addition measured after 10 mins by HPLC method relative to control
Summary of the method: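 Purified BoNT/A light chain (20 nM) with 0.2 mg/mL BSA in 50 mM HEPES pH 7.4, preincubated with compound for 10 min at room temperature. Cleavage fragments were separated by reversed-phase HPLC (214/280 nm). Percent inhibition was taken from fragment peak areas with vs without compound. Mean of three experiments.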

[8] = Distribution co-efficient, log D of the compound at pH 10 by reversed-phase thin-layer chromatographic method; type: physicochemical; settings: buffer
Summary of the method: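 Reversed-phase thin-layer chromatography at pH 10, mobile phase acetone/NH3/H2O (85/5/10).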

[9] = target: Botulinum neurotoxin type A (Clostridium botulinum) (UniProt P0DPI0); test: Inhibition of Clostridium botulinum BoNT/A holotoxin-mediated SNAP-25 cleavage in mouse HBG3 cell-derived motor neurons assessed as full length of SNAP-25 at 20 uM treated at 30 mins post intoxication by Western blot method relative to control; set-up: scale not given: the % may be the effect or the level left
[10] = target: Botulinum neurotoxin type A (Clostridium botulinum) (UniProt P0DPI0); test: Inhibition of Clostridium botulinum BoNT/A holotoxin-mediated SNAP-25 cleavage in mouse HBG3 cell-derived motor neurons assessed as full length of SNAP-25 at 20 uM treated at 60 mins post intoxication by Western blot method relative to control; set-up: scale not given: the % may be the effect or the level left

N#Cc1ccc(-c2ccc(-c3ccc(CNCCCCCCNc4ccnc5ccccc45)cc3)s2)cc1
Activity [1]: 48%
chromatographic logD [2]: 3.08
Activity [3]: 22%
inhibition [4]: Dose-dependent effect
IC50 [5]: 3.4 µM
inhibition [6]: Dose-dependent effect
inhibition [7]: 70 to 80%

CC(CCCNCc1ccc(-c2csc3ccc(C#N)cc23)cc1)Nc1ccnc2ccccc12 (stereo unspecified)
Activity [1]: 53%
chromatographic logD [8]: 3.67
Activity [3]: 34%
inhibition [4]: Dose-dependent effect
IC50 [5]: 10.2 µM
inhibition [6]: Dose-dependent effect
inhibition [7]: 61%

CN(CCCCCCNc1ccnc2ccccc12)Cc1ccc(-c2ccc(-c3ccc(C#N)cc3)s2)cc1
inhibition [7]: 55%

N#Cc1ccc2c(-c3ccc(CNCCCCCCNc4ccnc5ccccc45)cc3)csc2c1
inhibition [7]: 8%

CC(CCNCCC12CC3CC(CC(C3)C1)C2)Nc1c(F)cnc2cc(Cl)ccc12 (stereo unspecified)
Activity [1]: 29%
chromatographic logD [8]: 4.33
Activity [3]: 30%
inhibition [6]: Dose-dependent effect
inhibition [7]: 2%

CC(CCCNCc1ccc(-c2csc3ccc(F)cc23)cc1)Nc1ccnc2ccccc12 (stereo unspecified)
Activity [1]: 62%
chromatographic logD [8]: 3.98
Activity [3]: 62%
inhibition [4]: Dose-dependent effect
IC50 [5]: 8.8 µM
inhibition [6]: Dose-dependent effect
inhibition [7]: 69%

N#Cc1ccc(-c2ccc(-c3ccc(CNCCCCNc4ccnc5ccccc45)cc3)s2)cc1
Activity [1]: 39%
chromatographic logD [2]: 2.93
Activity [3]: 18%
inhibition [4]: Dose-dependent effect
IC50 [5]: 9.3 µM
inhibition [6]: Dose-dependent effect
inhibition [7]: 67%

CC(CCNCC12CC3CC(CC(C3)C1)C2)Nc1c(F)cnc2ccccc12 (stereo unspecified)
Activity [1]: 23%
chromatographic logD [8]: 3.09
Activity [3]: 24%
inhibition [6]: Dose-dependent effect

CC(=O)O[C@H]1C[C@H]2[C@@H]([C@H](OC(C)=O)C[C@@H]3C[C@H](N)CC[C@@]32C)[C@@H]2CC[C@H]([C@H](C)CCCNC(C)CCCNc3ccnc4ccccc34)[C@@]12C (mixture of isomers)
Activity [1]: 87%
Activity [9]: 50%
Activity [10]: 22%
chromatographic logD [2]: 2.21
Activity [3]: 86%
inhibition [4]: Dose-dependent effect
IC50 [5]: 3 µM
inhibition [6]: Dose-dependent effect
inhibition [7]: 75%

N#Cc1ccc(-c2ccc(-c3ccc(CNCCNc4ccnc5cc(Cl)ccc45)cc3)s2)cc1
inhibition [7]: 36%

N#Cc1ccc(-c2ccc(-c3ccc(CNCCCCCCCCNc4ccnc5cc(Cl)ccc45)cc3)s2)cc1
inhibition [7]: 14%

CC(=O)O[C@H]1C[C@H]2[C@@H]([C@H](OC(C)=O)C[C@@H]3C[C@H](N)CC[C@@]32C)[C@@H]2CC[C@H]([C@H](C)CCCNCCCC(C)Nc3ccnc4ccccc34)[C@@]12C (mixture of isomers)
Activity [1]: 69%
Activity [9]: 38%
Activity [10]: 22%
chromatographic logD [2]: 2.28
Activity [3]: 67%
inhibition [4]: Dose-dependent effect
IC50 [5]: 2.7 µM
inhibition [6]: Dose-dependent effect
inhibition [7]: 71%

CC(CCN(C)CC12CC3CC(CC(C3)C1)C2)Nc1ccnc2ccccc12 (stereo unspecified)
Activity [1]: 46%
Activity [3]: 47%
inhibition [4]: Dose-dependent effect
IC50 [5]: 5.2 µM
inhibition [6]: Dose-dependent effect
inhibition [7]: 51%

CN(CCCNc1ccnc2cc(Cl)ccc12)CC12CC3CC(CC(C3)C1)C2
Activity [1]: 56%
Activity [9]: 46%
Activity [10]: 39%
chromatographic logD [8]: 3.24
Activity [3]: 51%
inhibition [4]: Dose-dependent effect
IC50 [5]: 8.8 µM
inhibition [6]: Dose-dependent effect
inhibition [7]: 71%

N#Cc1ccc2scc(-c3ccc(CNCCCCNc4ccnc5ccccc45)cc3)c2c1
Activity [1]: 26%
chromatographic logD [8]: 3.67
Activity [3]: 21%
inhibition [4]: Dose-dependent effect
IC50 [5]: 4.6 µM
inhibition [6]: Dose-dependent effect
inhibition [7]: 84%

CC(CCNc1ccnc2cc(Cl)ccc12)NCC12CC3CC(CC(C3)C1)C2 (stereo unspecified)
Activity [1]: 30%
chromatographic logD [8]: 3.4
Activity [3]: 29%
inhibition [4]: Dose-dependent effect
IC50 [5]: 2.7 µM
inhibition [6]: Dose-dependent effect
inhibition [7]: 65%

CC(=O)O[C@H]1C[C@H]2[C@@H]([C@H](OC(C)=O)C[C@@H]3C[C@H](N)CC[C@@]32C)[C@@H]2CC[C@H]([C@H](C)CCCNCCCC(=O)Nc3ccnc4cc(Cl)ccc34)[C@@]12C
inhibition [7]: 37%

CC(CCNCCC12CC3CC(CC(C3)C1)C2)Nc1ccnc2cc(Cl)ccc12 (stereo unspecified)
inhibition [7]: 64%

CN(CCCCNc1ccnc2ccccc12)Cc1ccc(-c2csc3ccc(F)cc23)cc1
Activity [1]: 55%
chromatographic logD [8]: 3.98
Activity [3]: 44%
inhibition [6]: Dose-dependent effect
inhibition [7]: 46%

CC(=O)O[C@H]1C[C@H]2[C@@H]([C@H](OC(C)=O)C[C@@H]3C[C@H](N)CC[C@@]32C)[C@@H]2CC[C@H]([C@H](C)CCCN(C)CCCCNc3ccnc4ccccc34)[C@@]12C
Activity [1]: 69%
chromatographic logD [2]: 2.11
Activity [3]: 70%
inhibition [4]: Dose-dependent effect
IC50 [5]: 1.5 µM
inhibition [6]: Dose-dependent effect
inhibition [7]: 52%

CC(CCNc1ccnc2ccccc12)NCCC12CC3CC(CC(C3)C1)C2 (stereo unspecified)
Activity [1]: 24%
Activity [3]: 23%
inhibition [6]: Dose-dependent effect

Fc1ccc2scc(-c3ccc(CNCCCCNc4ccnc5ccccc45)cc3)c2c1
inhibition [7]: 34%

N#Cc1ccc2scc(-c3ccc(CNCCCCCCNc4ccnc5ccccc45)cc3)c2c1
Activity [1]: 43%
chromatographic logD [8]: 3.85
Activity [3]: 36%
inhibition [4]: Dose-dependent effect
IC50 [5]: 3.3 µM
inhibition [6]: Dose-dependent effect
inhibition [7]: 75%

N#Cc1ccc(-c2ccc(-c3cccc(CNCCCCCCNc4ccnc5ccccc45)c3)s2)cc1
Activity [1]: 71%
chromatographic logD [2]: 3.08
Activity [3]: 46%
inhibition [4]: Dose-dependent effect
IC50 [5]: 8.7 µM
inhibition [6]: Dose-dependent effect
inhibition [7]: 68%

CC(CCNCC12CC3CC(CC(C3)C1)C2)Nc1c(F)cnc2cc(Cl)ccc12 (stereo unspecified)
Activity [1]: 35%
chromatographic logD [8]: 3.24
Activity [3]: 31%
inhibition [6]: Dose-dependent effect
inhibition [7]: 15%

CC(CCNCCC12CC3CC(CC(C3)C1)C2)Nc1c(F)cnc2ccccc12 (stereo unspecified)
Activity [1]: 32%
chromatographic logD [8]: 4.13
Activity [3]: 30%
inhibition [6]: Dose-dependent effect

CC(=O)O[C@H]1C[C@H]2[C@@H]([C@H](OC(C)=O)C[C@@H]3C[C@H](N)CC[C@@]32C)[C@@H]2CC[C@H]([C@H](C)CCCN(C)CCCC(C)Nc3ccnc4ccccc34)[C@@]12C (mixture of isomers)
Activity [1]: 41%
chromatographic logD [2]: 2.38
Activity [3]: 20%
inhibition [4]: Dose-dependent effect
IC50 [5]: 0.7 µM
inhibition [6]: Dose-dependent effect
inhibition [7]: 85%

CN(CCCNc1ccnc2ccccc12)CCC12CC3CC(CC(C3)C1)C2
inhibition [7]: 31%

CN(CCCNc1ccnc2ccccc12)CC12CC3CC(CC(C3)C1)C2
Activity [1]: 31%
Activity [3]: 30%
inhibition [6]: Dose-dependent effect
inhibition [7]: 30%

N#Cc1ccc(-c2ccc(-c3ccc(CNCCCCCCNc4ccnc5cc(Cl)ccc45)cc3)s2)cc1
inhibition [7]: 30%

CC(=O)O[C@H]1C[C@H]2[C@@H]([C@H](OC(C)=O)C[C@@H]3C[C@H](NCCCCCCNc4ccnc5cc(Cl)ccc45)CC[C@@]32C)[C@@H]2CC[C@H]([C@H](C)CCCNCCCCCCNc3ccnc4cc(Cl)ccc34)[C@@]12C
Activity [1]: 84%
Activity [9]: 36%
Activity [10]: 20%
Activity [3]: 70%
inhibition [4]: Dose-dependent effect
IC50 [5]: 12.4 µM
inhibition [6]: Dose-dependent effect
inhibition [7]: 90%

N#Cc1ccc2c(-c3ccc(CNCCCCNc4ccnc5ccccc45)cc3)csc2c1
inhibition [7]: 23%

C#Cc1ccc(-c2ccc(-c3ccc(CNCCCCCCCCNc4ccnc5ccccc45)cc3)s2)cc1
inhibition [7]: 53%

CC(CCCN(C)Cc1ccc(-c2csc3ccc(F)cc23)cc1)Nc1ccnc2ccccc12 (stereo unspecified)
inhibition [7]: 48%

CC(CCNCCC12CC3CC(CC(C3)C1)C2)Nc1ccnc2ccccc12 (stereo unspecified)
inhibition [7]: 42%

Fc1ccc2scc(-c3ccc(CNCCCCCCNc4ccnc5ccccc45)cc3)c2c1
inhibition [7]: 56%

C#Cc1ccc(-c2ccc(-c3ccc(CNCCNc4ccnc5cc(Cl)ccc45)cc3)s2)cc1
inhibition [7]: 19%
